Assay results reported in ChEMBL document CHEMBL1133365, “Synthesis and class III type antiarrhythmic activity of 4-aroyl (and aryl)-l-aralkylpiperazines” (2000).

organism: Mustela putorius furo; test: Dose required to produce 20% increase in effective refractory period in male ferret.; format: functional
How it was run: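 Isolated tissue in buffer (mM: KCl 4, MgCl2 1.0, NaHCO3 25, KH2PO4 1.2, CaCl2 2, dextrose 11), pH 7.3, gassed 5% CO2/95% O2, 37 °C. Timolol 0.1 mM present. Stimulated with 3 msec constant-current pulses. Duplicate control readings, then each concentration read at steady state (~15 min). EC20 is the mean dose giving a 20% rise in ERP, in μM.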

| SMILES | EC20 [nM] |
| --- | --- |
| O=[N+]([O-])c1ccc(CCN2CCN(c3ccc([N+](=O)[O-])cn3)CC2)cc1 | 1300 |
| O=[N+]([O-])c1ccc(CCN2CCN(S(=O)(=O)c3ccc([N+](=O)[O-])cc3)CC2)cc1 | 1000 |
| O=C(c1ccncc1)N1CCN(CCc2ccc([N+](=O)[O-])cc2)CC1 | 1000 |
| CS(=O)(=O)Nc1ccc(C(=O)N2CCN(CCc3ccccc3)CC2)cc1 | 680 |
| O=C(CN1CCN(C(=O)c2ccc([N+](=O)[O-])cc2)CC1)Nc1ccc([N+](=O)[O-])cc1 | 35 |
| O=[N+]([O-])c1ccc(N2CCN(CCc3ccccc3)CC2)cc1 | 500 |
| O=C(c1ccc([N+](=O)[O-])cc1)N1CCNCC1 | 20000 |
| Cc1cccc(CCN2CCC(C(=O)c3ccc(NS(C)(=O)=O)cc3)CC2)n1 | 20 |
| Nc1ccc(CCN2CCN(c3ccc(N)cc3)CC2)cc1 | >100000 |
| O=C(c1ccc([N+](=O)[O-])cc1)N1CCN(Cc2ccc([N+](=O)[O-])cc2)CC1 | 3500 |
| O=C(c1ccc([N+](=O)[O-])o1)N1CCN(CCc2ccc([N+](=O)[O-])cc2)CC1 | 140 |
| O=C(c1ccc([N+](=O)[O-])cc1)N1CCN(C(=O)c2ccc([N+](=O)[O-])cc2)CC1 | 7000 |
| O=C(c1ccc([N+](=O)[O-])cc1)N1CCN(CCc2ccccc2)CC1 | 160 |
| Nc1ccc(CCN2CCN(c3ccncc3)CC2)cc1 | 15000 |
| CS(=O)(=O)Nc1ccc(C(=O)N2CCN(CCOc3ccc(N(S(C)(=O)=O)S(C)(=O)=O)cc3)CC2)cc1 | 25000 |
| O=C(c1ccc([N+](=O)[O-])cc1)N1CCN(CCc2ccc([N+](=O)[O-])s2)CC1 | 10 |
| O=C(c1ccc([N+](=O)[O-])s1)N1CCN(CCc2ccc([N+](=O)[O-])cc2)CC1 | 12 |
| CS(=O)(=O)Nc1ccc(CCN2CCN(C(=O)c3ccc(NS(C)(=O)=O)cc3)CC2)cc1 | 2000 |
| O=[N+]([O-])c1ccc(CCN2CCC(c3ccc([N+](=O)[O-])cc3)CC2)cc1 | 300 |

| SMILES | EC20 [nM] |
| --- | --- |
| O=C(c1ccc(Cl)cc1)C1CCN(CCc2ccc([N+](=O)[O-])cc2)CC1 | 300 |
| O=[N+]([O-])c1ccc(CCN2CCN(c3ccc([N+](=O)[O-])cc3)CC2)cc1 | 30 |
| O=C(c1ccccc1)N1CCN(CCc2ccc([N+](=O)[O-])cc2)CC1 | 140 |
| Nc1ccc(CCN2CCC(c3ccc(N)cc3)CC2)cc1 | 2000 |
| CS(=O)(=O)Nc1ccc(C(=O)N2CCN(CCc3ccc([N+](=O)[O-])cc3)CC2)cc1 | 60 |
| O=[N+]([O-])c1ccc(CCN2CCN(c3ccncc3)CC2)cc1 | 30 |
| Nc1ccc(OCCN2CCN(c3ccc(N)cc3)CC2)cc1 | >100000 |
| O=C(c1ccc([N+](=O)[O-])cc1)N1CCN(CCOc2ccc([N+](=O)[O-])cc2)CC1 | 60 |
| O=C(c1ccc([N+](=O)[O-])cc1)N1CCN(CCc2ccc([N+](=O)[O-])cc2)CC1 | 3 |
| CS(=O)(=O)Nc1ccc(CCN2CCN(C(=O)c3ccc([N+](=O)[O-])cc3)CC2)cc1 | 160 |
| Nc1ccc(CCN2CCN(C(=O)c3ccc([N+](=O)[O-])cc3)CC2)cc1 | 1400 |
| O=[N+]([O-])c1ccc(OCCN2CCN(c3ccc([N+](=O)[O-])cc3)CC2)cc1 | 350 |
| CS(=O)(=O)Nc1ccc(CCN2CCN(c3ccncc3)CC2)cc1 | 220 |
| CS(=O)(=O)Nc1ccc(OCCN2CCN(C(=O)c3ccc(NS(C)(=O)=O)cc3)CC2)cc1 | 15000 |
| O=C(c1cccc([N+](=O)[O-])c1)N1CCN(CCc2ccc([N+](=O)[O-])cc2)CC1 | 270 |
| O=[N+]([O-])c1ccc(CCN2CCN(c3ccccc3)CC2)cc1 | 800 |
| CN(CCOc1ccc(NS(C)(=O)=O)cc1)CCc1ccc(NS(C)(=O)=O)cc1 [DOFETILIDE] | 15 |
| CC(C)NCC(O)c1ccc(NS(C)(=O)=O)cc1 (centres undefined) [SOTALOL] | 3500 |

organism: Mustela putorius furo; test: Peak isometric tension during the basic stimulus trains (S1) during control and compound induced tension, expressed as percent control.; format: functional
How it was run: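 Same preparation: buffer pH 7.3, 5% CO2/95% O2, 37 °C, timolol 0.1 mM, 3 msec constant-current stimulation. Isometric force was recorded, and peak tension was taken during the basic S1 stimulus trains. Readings were made at steady state, about 15 min after each concentration. The change is expressed as percent of control.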

| SMILES | Tension [%] |
| --- | --- |
| O=[N+]([O-])c1ccc(CCN2CCN(c3ccc([N+](=O)[O-])cn3)CC2)cc1 | -21 |
| O=[N+]([O-])c1ccc(CCN2CCN(S(=O)(=O)c3ccc([N+](=O)[O-])cc3)CC2)cc1 | -24 |
| O=C(c1ccncc1)N1CCN(CCc2ccc([N+](=O)[O-])cc2)CC1 | 19 |
| CS(=O)(=O)Nc1ccc(C(=O)N2CCN(CCc3ccccc3)CC2)cc1 | 5 |
| O=C(CN1CCN(C(=O)c2ccc([N+](=O)[O-])cc2)CC1)Nc1ccc([N+](=O)[O-])cc1 | 5 |
| O=[N+]([O-])c1ccc(N2CCN(CCc3ccccc3)CC2)cc1 | -6 |
| O=C(c1ccc([N+](=O)[O-])cc1)N1CCNCC1 | -33 |
| Cc1cccc(CCN2CCC(C(=O)c3ccc(NS(C)(=O)=O)cc3)CC2)n1 | 9 |
| Nc1ccc(CCN2CCN(c3ccc(N)cc3)CC2)cc1 | -53 |
| O=C(c1ccc([N+](=O)[O-])cc1)N1CCN(Cc2ccc([N+](=O)[O-])cc2)CC1 | -44 |
| O=C(c1ccc([N+](=O)[O-])o1)N1CCN(CCc2ccc([N+](=O)[O-])cc2)CC1 | -2 |
| O=C(c1ccc([N+](=O)[O-])cc1)N1CCN(C(=O)c2ccc([N+](=O)[O-])cc2)CC1 | -6 |
| O=C(c1ccc([N+](=O)[O-])cc1)N1CCN(CCc2ccccc2)CC1 | -8 |
| Nc1ccc(CCN2CCN(c3ccncc3)CC2)cc1 | 9 |
| CS(=O)(=O)Nc1ccc(C(=O)N2CCN(CCOc3ccc(N(S(C)(=O)=O)S(C)(=O)=O)cc3)CC2)cc1 | -14 |
| O=C(c1ccc([N+](=O)[O-])cc1)N1CCN(CCc2ccc([N+](=O)[O-])s2)CC1 | -17 |
| O=C(c1ccc([N+](=O)[O-])s1)N1CCN(CCc2ccc([N+](=O)[O-])cc2)CC1 | 0 |
| CS(=O)(=O)Nc1ccc(CCN2CCN(C(=O)c3ccc(NS(C)(=O)=O)cc3)CC2)cc1 | 1 |
| O=[N+]([O-])c1ccc(CCN2CCC(c3ccc([N+](=O)[O-])cc3)CC2)cc1 | 0 |

| SMILES | Tension [%] |
| --- | --- |
| O=C(c1ccc(Cl)cc1)C1CCN(CCc2ccc([N+](=O)[O-])cc2)CC1 | -4 |
| O=[N+]([O-])c1ccc(CCN2CCN(c3ccc([N+](=O)[O-])cc3)CC2)cc1 | 5 |
| O=C(c1ccccc1)N1CCN(CCc2ccc([N+](=O)[O-])cc2)CC1 | -7 |
| Nc1ccc(CCN2CCC(c3ccc(N)cc3)CC2)cc1 | 15 |
| CS(=O)(=O)Nc1ccc(C(=O)N2CCN(CCc3ccc([N+](=O)[O-])cc3)CC2)cc1 | 1 |
| O=[N+]([O-])c1ccc(CCN2CCN(c3ccncc3)CC2)cc1 | 8 |
| Nc1ccc(OCCN2CCN(c3ccc(N)cc3)CC2)cc1 | -43 |
| O=C(c1ccc([N+](=O)[O-])cc1)N1CCN(CCOc2ccc([N+](=O)[O-])cc2)CC1 | 0 |
| O=C(c1ccc([N+](=O)[O-])cc1)N1CCN(CCc2ccc([N+](=O)[O-])cc2)CC1 | -3 |
| CS(=O)(=O)Nc1ccc(CCN2CCN(C(=O)c3ccc([N+](=O)[O-])cc3)CC2)cc1 | 13 |
| Nc1ccc(CCN2CCN(C(=O)c3ccc([N+](=O)[O-])cc3)CC2)cc1 | -14 |
| O=[N+]([O-])c1ccc(OCCN2CCN(c3ccc([N+](=O)[O-])cc3)CC2)cc1 | -27 |
| CS(=O)(=O)Nc1ccc(CCN2CCN(c3ccncc3)CC2)cc1 | 2 |
| CS(=O)(=O)Nc1ccc(OCCN2CCN(C(=O)c3ccc(NS(C)(=O)=O)cc3)CC2)cc1 | -13 |
| O=C(c1cccc([N+](=O)[O-])c1)N1CCN(CCc2ccc([N+](=O)[O-])cc2)CC1 | -7 |
| O=[N+]([O-])c1ccc(CCN2CCN(c3ccccc3)CC2)cc1 | 10 |
| CN(CCOc1ccc(NS(C)(=O)=O)cc1)CCc1ccc(NS(C)(=O)=O)cc1 [DOFETILIDE] | 5 |
| CC(C)NCC(O)c1ccc(NS(C)(=O)=O)cc1 (centres undefined) [SOTALOL] | -13 |
